Experimental data reported in PubChem BioAssay AID489030 (Sanford-Burnham Center for Chemical Genomics, 2010).
The campaign covered roughly 330,000 compounds. About 2,400 (0.73%) were called active. The calls were made as follows: active = inhibition of at least 40% at 20 µM; inactive = the rest. This excerpt belongs to a sample that is enriched for actives.

molecular target: Apoptotic protease-activating factor 1 (Homo sapiens) (UniProt O14727); assay: blockers of Apaf-1-driven caspase-3 activation – biochemical, DEVD-Rh110 fluorescence, uHTS, primary screen (AID 489030); details: reconstituted apoptosome caspase-3 activity, at 20 µM, stronger effect = higher value;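 also: plate controls were DMSO wells for no effect and DEVD-CHO caspase inhibitor wells for full effect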
Sequence (O14727 whole entry, looked up): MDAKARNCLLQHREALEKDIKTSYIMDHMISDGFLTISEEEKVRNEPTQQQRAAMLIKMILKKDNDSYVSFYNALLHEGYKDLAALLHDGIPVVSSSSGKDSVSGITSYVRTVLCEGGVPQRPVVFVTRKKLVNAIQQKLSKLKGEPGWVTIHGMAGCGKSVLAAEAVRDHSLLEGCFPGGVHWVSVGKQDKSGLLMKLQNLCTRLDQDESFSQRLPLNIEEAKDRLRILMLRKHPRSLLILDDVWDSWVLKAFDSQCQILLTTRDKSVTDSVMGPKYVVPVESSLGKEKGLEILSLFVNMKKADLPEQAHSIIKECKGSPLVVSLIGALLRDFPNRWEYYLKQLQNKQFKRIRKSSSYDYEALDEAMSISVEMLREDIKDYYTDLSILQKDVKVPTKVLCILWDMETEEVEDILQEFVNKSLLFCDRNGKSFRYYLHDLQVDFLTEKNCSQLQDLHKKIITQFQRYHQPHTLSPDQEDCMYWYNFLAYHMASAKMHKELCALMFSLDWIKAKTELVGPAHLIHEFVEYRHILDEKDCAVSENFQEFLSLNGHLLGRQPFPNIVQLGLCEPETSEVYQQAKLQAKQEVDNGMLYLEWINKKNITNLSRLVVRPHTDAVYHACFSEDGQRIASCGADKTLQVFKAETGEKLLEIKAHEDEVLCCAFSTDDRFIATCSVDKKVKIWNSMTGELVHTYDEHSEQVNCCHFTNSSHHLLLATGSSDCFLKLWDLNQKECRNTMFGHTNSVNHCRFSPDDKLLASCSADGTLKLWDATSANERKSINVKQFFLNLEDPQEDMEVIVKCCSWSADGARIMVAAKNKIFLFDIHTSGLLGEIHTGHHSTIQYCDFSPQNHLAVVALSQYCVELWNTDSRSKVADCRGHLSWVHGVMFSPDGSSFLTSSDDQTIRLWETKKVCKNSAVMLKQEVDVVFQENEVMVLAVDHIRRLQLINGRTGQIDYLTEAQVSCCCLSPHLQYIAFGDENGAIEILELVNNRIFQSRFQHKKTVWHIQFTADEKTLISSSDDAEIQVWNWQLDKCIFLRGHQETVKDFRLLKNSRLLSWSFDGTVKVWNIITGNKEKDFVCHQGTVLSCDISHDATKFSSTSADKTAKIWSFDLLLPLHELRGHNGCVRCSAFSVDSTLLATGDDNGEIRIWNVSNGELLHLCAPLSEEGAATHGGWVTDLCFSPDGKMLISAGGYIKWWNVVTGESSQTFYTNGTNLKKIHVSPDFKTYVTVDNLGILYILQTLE
Procedure, shortened: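 Material: biochemical Apaf-1 apoptosome reconstitution. Medium: Hepes buffer, pH 7.5. Also added: cytochrome c activation, bis-DEVD rhodamine 110 substrate. Timing: 30 min compound preincubation, 50 min activation, room temperature. Measured by: rhodamine 110 fluorescence at Ex 480/Em 540 nm.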

inhibition, active:
CC(C)n1cnc2c(NCc3ccccc3)cc(OCC3CCN(C)CC3)cc21 96.4%
CCCCCCc1cc2cc(-c3nnc(-c4ccccc4)o3)c(=O)oc2cc1O 67.8%
COc1ccc(S(=O)(=O)/N=C2\C=C(NS(=O)(=O)c3ccccc3)C(=O)c3ccccc32)cc1 79.2%
Cc1ccc(N=C2NC(=O)/C(=C/C=C/c3ccco3)S2)cc1C 61.8%
Cc1cc2oc3ccc(NCCC4CCCN4C)cc3c(=O)c2cc1C (configuration not stated) 46.9%
CC(C)Cn1c(N)c(C(=O)NCc2cccs2)c2nc3ccccc3nc21 63.4%
COCC(C)OC(=O)c1c(N)n(CCCN2CCOCC2)c2nc3ccccc3nc12 (configuration not stated) 50.9%
C/C(=N\NC(=O)CNc1cccc2ccccc12)c1ccc(Br)s1 90.2%
CCN(CC(=O)NCc1cccs1)C(=O)c1cccc(S(=O)(=O)Nc2ccccc2OC)c1 60.2%
N#Cc1c(N2CCCCC2)nc(N)c2c(N)nc(SCC(=O)O)cc12 96%
Cc1ccc(-c2ccc(/C=N/NC(=O)CN3CCOCC3)o2)cc1[N+](=O)[O-] 73.9%

inhibition, inactive:
C=CCn1c(C(C)NC(=O)CC)nc2ccccc21 (configuration not stated) -0.828%
CC(C)[C@@H]1COC(c2cccc(C3=N[C@H](C(C)C)CO3)c2)=N1 9.42%
C=CCNc1nc(N)c(C(=C(C#N)C#N)c2ccccc2)s1 10.1%
Cc1c(CCC(=O)O)c(=O)oc2cc3occ(-c4ccccc4)c3cc12 -15.7%
COc1ccc(CCNC(=O)CN(c2ccccc2)S(C)(=O)=O)cc1 4.78%
COC(=O)[C@@H](Cc1ccccc1)NC(=O)NCCc1ccccc1 -5.88%
CCCNC(=O)OC[C@H]1O[C@H](CCO/N=C/[C@@H](NS(=O)(=O)c2ccc(C)cc2)[C@H](C)/C=C/CC(=O)OC)C=C[C@@H]1Oc1ccc(OC)cc1 9.15%
CC[C@]1(C(=O)OC)[C@H]2C(=O)N(Cc3ccccc3)C(=O)[C@H]2[C@H]2CN=C(SCc3ccccc3)N21 25.2%
O=C(CCC(=O)OCC(F)(F)C(F)F)NCc1ccccc1 -13%
CCC(CO)Oc1cc(NCc2ccccc2)c2ncn(C3CCCC3)c2c1 (configuration not stated) 32.6%
CC(=O)OC(COc1ccc(F)cc1)Cn1cnc2ccccc21 (configuration not stated) 17.3%
Cc1ccc(NC(=O)CN(C)C(=O)Cn2nnc(-c3ccccc3)n2)cc1 8.51%
COc1ccccc1N=C1SC(C)CN1C(=O)C1CCC1 (configuration not stated) 3.12%
COc1ccc(S(=O)(=O)NCCCc2ccccc2)cc1 -8.3%
COc1ccc(-c2sc3ccccc3c2-c2ccc(OCCN3CCOCC3)cc2)cc1 15.7%
CC(C)Cc1nnc(NC(=O)CCNC(=O)c2ccccc2Cl)s1 12%
Cc1ccc(/C=C(\C#N)C(=O)Nc2cccc3ncccc23)o1 -6.14%
CCN(CC(=O)NCc1cccs1)C(=O)c1ccccc1F -6.38%
COc1ccc(C(CNC(=O)c2ccc(NS(=O)(=O)c3ccc(F)c(C)c3)cc2)N(C)C)cc1 (configuration not stated) 26%
COc1cc(OC)cc(-c2sc3ccc(OC)cc3c2-c2ccc3cc[nH]c3c2)c1 7.8%
Cc1cc(OCc2cc(C(=O)NCc3cc(C(C)C)no3)no2)cc(C)c1Cl 17.4%
COc1cc(C2C(C(=O)c3cccs3)=C(O)C(=O)N2CCN2CCOCC2)ccc1OCCC(C)C (configuration not stated) 6.88%
C=CC(=O)OCCOCCOCCOCCOC(=O)C=C -5.63%
O=C(c1ccccc1)c1cccn1CC(=O)N1CCN(c2ccc(F)cc2)CC1 5.66%
COc1cc(/C=N/NC(=O)c2ccoc2C)ccc1OCCN1CCCCC1 10.2%
c1ccc(-c2cc(N3CCCCC3)c3ccccc3n2)cc1 -0.639%
CCCCn1c(N)c(N(CCC(C)C)C(=O)c2ccc([N+](=O)[O-])o2)c(=O)[nH]c1=O 5.92%
O=C(Cn1nc(CNc2ccc(Cl)cc2)[n+]2c1CCCCC2)c1ccc(Cl)cc1 15.2%
CN(CC(=O)NC1CCCC1)S(=O)(=O)c1cnc[nH]1 -3.15%
COc1ccc(C(CNC(=O)c2cc3c(s2)CCCC3)N2CCOCC2)cc1 (configuration not stated) 33.5%
COc1ccccc1CNC(=O)[C@@H]1CCCN1C(=O)[C@@H]1Cc2ccccc2CN1C(=O)OC(C)(C)C 11%
CCOc1ccc(N=C2NC(=O)S/C2=C\c2ccc(O)cc2)cc1 -72%
CN(C)CCOc1ccc(Cl)cc1C(C)(C)C 4.15%
C/C(=N\NC(=O)CSc1nc2ccccc2c(=O)n1-c1ccccc1C)c1cccs1 19.1%
Cn1nnnc1SCC(=O)Nc1cccc(S(=O)(=O)N2CCCCC2)c1 7.72%
CCNC(=O)COC(=O)CCNC(=O)c1cccc(C)c1 -4.69%
Cc1ccsc1/C=N/n1c(=S)[nH]nc(C)c1=O 2.31%
CC[C@@H](C)[C@@H]1CN([C@@H](C)CN2CCC[C@H]2CN2C(N)=NC[C@H]2C(C)C)C(=N)N1CCc1ccc(Cl)c(Cl)c1 25.3%
CC[C@@H](C)[C@@H](C(=O)N1CCN(C(=O)OC(C)(C)C)CC1)n1cc(CCC(=O)O)nn1 -7.69%
COc1ccccc1CN1CCNC(=O)C1CC(=O)N(C)CC1CCOCC1 (configuration not stated) 4.54%
CCN1C(=O)c2cccc3c(S(=O)(=O)Nc4ccccc4O)ccc1c23 5.31%
